Assay results published in ChEMBL document CHEMBL2021862, “5-imino-1,2,4-thiadiazoles: first small molecules as substrate competitive inhibitors of glycogen synthase kinase 3” (J Med Chem, 2012).
Active and inactive are the calls of the source. No cut-off for these calls is given here.

Assays:
[1] = target: T1, Glycogen synthase kinase-3 beta (Homo sapiens, UniProt P49841); assay: Inhibition of human recombinant GSK3beta at 10 uM after 30 mins by luminescence assay in presence of ATP
How it was run: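 Human recombinant GSK-3β (20 ng) with prephosphorylated polypeptide substrate 25 μM and ATP 1 μM in 50 mM HEPES pH 7.5, 1 mM EDTA, 1 mM EGTA, 15 mM Mg acetate. Final DMSO ≤1%. Incubated 30 min at 30 °C, stopped with Kinase-Glo reagent, and luminescence read after 10 min. Inhibition is relative to the no-inhibitor maximum. IC50 is the concentration giving 50% activity loss.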
Target sequence in this assay (P49841 whole entry, looked up): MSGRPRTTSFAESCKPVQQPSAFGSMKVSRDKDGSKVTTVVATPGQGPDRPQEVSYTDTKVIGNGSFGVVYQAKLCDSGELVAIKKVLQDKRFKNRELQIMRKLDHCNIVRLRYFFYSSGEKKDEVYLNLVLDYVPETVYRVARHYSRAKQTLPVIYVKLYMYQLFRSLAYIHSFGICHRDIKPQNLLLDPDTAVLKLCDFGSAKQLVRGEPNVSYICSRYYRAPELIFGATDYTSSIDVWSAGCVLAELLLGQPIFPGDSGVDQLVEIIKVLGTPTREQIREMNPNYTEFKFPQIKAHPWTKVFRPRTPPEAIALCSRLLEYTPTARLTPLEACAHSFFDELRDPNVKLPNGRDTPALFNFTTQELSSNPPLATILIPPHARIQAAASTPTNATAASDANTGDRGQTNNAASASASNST

[2] = target: T1, Glycogen synthase kinase-3 beta; assay: Inhibition of human recombinant GSK3beta after 30 mins by luminescence assay in presence of ATP
Target sequence in this assay (P49841 whole entry): as the sequence (P49841 whole entry, looked up) above

Astrocyte = assay: Neuroprotective activity in rat astrocytes assessed as decrease in LPS-induced nitrite production at 28 to 52 ug/ml after 24 hrs administered 1 hr before LPS challenge by Griess method; format: functional, cell-based
How it was run: (§1)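 Astrocytes and microglia were from neonatal (P2) rat cortex, separated by shaking; microglia received 10 ng/mL GM-CSF. Purity >98% (OX42/GFAP). Cells were pretreated 1 h with compound, then given LPS for 24 h. Supernatant was mixed 1:1 with Griess reagent, left 15 min at room temperature, and absorbance read at 492/540 nm.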

Microglia = assay: Neuroprotective activity in rat microglia cells assessed as decrease in LPS-induced nitrite production at 28 to 52 ug/ml after 24 hrs administered 1 hr before LPS challenge by Griess method; format: functional, cell-based; how it was run: as §1
Cortical neurone = assay: Neuroprotective activity in rat cortical neurons assessed as decrease in LPS-induced nitrite production at 28 to 52 ug/ml after 24 hrs administered 1 hr before LPS challenge by Griess method; format: functional
How it was run: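 Cortical neurons from E18 rats were grown in Neurobasal/B-27 at 37 °C, 5% CO2 for 1 week. They were pretreated 1 h with compound, then exposed to supernatant from LPS-stimulated microglia. After 24 h, nitrite in the medium was measured by Griess reaction (equal volume reagent, 15 min room temperature, absorbance 492/540 nm).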

NSC = assay: Neurogenic activity in rat hippocampal NSC assessed as increase in beta-tubulin after 24 hrs by DAPI staining-based immunocytometric analysis; format: functional, cell-based; conditions: Hippocampus
How it was run: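 Neurospheres from adult rat hippocampus were expanded in DMEM/F12 with EGF and FGF (10 ng/mL each) and B27, and treated with compound. Spheres were plated on poly-L-lysine without growth factors. Cells were fixed in 4% paraformaldehyde, permeabilized with 0.1% Triton X-100, stained with anti-β-tubulin (Tuj1) and an Alexa secondary, counterstained with DAPI, and imaged by confocal microscopy.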

[3] = Effective permeability across porcine polar brain lipid after 4 hrs by PAMPA; conditions: pig; for Papp at 4 h: PAMPA; for Peff: pampa, 4 h
[4] = target: T1, Glycogen synthase kinase-3 beta; assay: Non-competitive inhibition of human recombinant GSK3beta at 10 uM after 30 mins by Michaelis-Menten equation in presence of 1 to 50 uM ATP; conditions: 0.4 to 2 uM, in the assay text read “at 0.4 to 2 uM” for “at 10 uM”
How it was run: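 Double-reciprocal kinetics on GSK-3β using the ADP-Glo kinase assay. ATP was varied from 1 to 50 μM and inhibitor from 0.4 to 2 μM, with GS-2 fixed at 12.5 μM. Each point is the mean of two experiments, each run in duplicate.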
Target sequence in this assay (P49841 whole entry, looked up): as above

[5] = target: T1, Glycogen synthase kinase-3 beta; assay: Competitive inhibition of human recombinant GSK3beta at 0.5 to 2.5 uM after 30 mins by Michaelis-Menten equation in presence of 1 uM ATP
Target sequence in this assay (P49841 whole entry, looked up): as above

[6] = target: T1, Glycogen synthase kinase-3 beta; assay: Competitive inhibition of human recombinant GSK3beta at 12.5 to 100 uM after 30 mins by Michaelis-Menten equation in presence of 1 uM ATP
How it was run: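 Lineweaver–Burk kinetics on human recombinant GSK-3β. GS-2 substrate was varied from 12.5 to 100 μM against inhibitor at 0.5–2.5 μM, with ATP held at 1 μM. Luminescent kinase read-out. Each point is the mean of two experiments, each run in duplicate.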
Target sequence in this assay (P49841 whole entry, looked up): as above

inhibition [1] [%] | IC50 [2] [nM] | Papp at 4 h [3] [×10⁻⁶ cm/s] | Compound | also measured
> 60 | 1600 |  | Br.FC(F)(F)c1ccc(-c2n/c(=N\Cc3cccnc3)sn2-c2ccccc2)cc1 | Peff [3]: ND(Insoluble)
> 60 |  |  | OCC/N=c1\nc(-c2ccccc2)n(-c2ccccc2)s1 | inhibition [4]: Active; Activity (Astrocyte): Active; Activity (Microglia): Active; Activity (Cortical neurone): Active; Activity (NSC): Active; inhibition [5]: Active
 |  | 1.7 | CN1C(C(=O)Nc2ccccn2)=C(O)c2ccccc2S1(=O)=O [PIROXICAM] | 
 |  | 14.9 | CNCCCN1c2ccccc2CCc2ccccc21 [DESIPRAMINE] | 
> 60 | 1200 | 13.7 | Br.COc1ccc(-c2n/c(=N\CCO)sn2-c2ccccc2)cc1 | 
> 60 |  |  | Br.c1ccc(/N=c2/nc(-c3ccccc3)n(-c3ccccc3)s2)cc1 | Peff [3]: ND(Insoluble)
> 60 | 600 | 9.1 | Br.N=c1nc(-c2ccccc2)n(-c2ccccc2)s1 | 
> 60 | 2000 | 4.4 | Br.CCOC(=O)C/N=c1\nc(-c2ccccc2)n(-c2ccc(OC)cc2)s1 | 
 | 600 | 13.6 | Cl.OCC/N=c1\nc(-c2ccccc2)n(-c2ccccc2)s1 | 
> 60 | 300 | 10.2 | Br.OCC/N=c1\nc(-c2cccc3ccccc23)n(-c2ccccc2)s1 | 
> 60 | 600 | 5.3 | Br.Cc1n/c(=N\Cc2cccnc2)sn1-c1ccccc1 | 

Second part, the compound before the results:

Compound | inhibition [1] [%] | IC50 [2] [nM] | Papp at 4 h [3] [×10⁻⁶ cm/s] | also measured
Br.COc1ccc(-n2s/c(=N/CCO)nc2-c2ccccc2)cc1 | > 60 | 4600 | 13.4 | Activity (Astrocyte): Active; Activity (Microglia): Active; Activity (Cortical neurone): Active; Activity (NSC): Active
Br.c1ccc(-c2n/c(=N\C3CCCCC3)sn2-c2ccccc2)cc1 | > 60 | 2100 |  | Peff [3]: ND(Insoluble)
Br.COc1ccc(-c2n/c(=N\c3ccccc3)sn2-c2ccccc2)cc1 | > 60 | 1100 |  | Peff [3]: ND(Insoluble)
Br.OCC/N=c1\nc(-c2ccccc2)n(-c2ccccc2)s1 |  | 2000 | 15.8 | 
CCOC(=O)C/N=c1\nc(-c2ccccc2)n(-c2ccccc2)s1 | > 60 |  |  | Activity (Astrocyte): Active; Activity (Microglia): Active; Activity (Cortical neurone): Active; Activity (NSC): Active
Br.c1ccc(-c2n/c(=N\Cc3cccnc3)sn2-c2ccccc2)cc1 | > 60 | 1300 | 10.7 | inhibition [4]: Active; Activity (Astrocyte): Active; Activity (Microglia): Active; Activity (Cortical neurone): Active; Activity (NSC): Active; inhibition [5]: Active
Cn1c(=O)c2c(ncn2C)n(C)c1=O [CAFFEINE] |  |  | 1.6 | 
Br.CCOC(=O)C/N=c1\nc(-c2ccccc2)n(-c2ccccc2)s1 |  | 7000 | 6.2 | 
Br.CCOC(=O)C/N=c1\nc(-c2ccc(OC)cc2)n(-c2ccccc2)s1 | > 60 | 500 | 4 | 
c1ccc(/N=c2\nc(-c3ccccc3)n(-c3ccccc3)s2)cc1 | > 60 |  |  | Peff [3]: ND(Insoluble)
Br.COc1ccc(-c2n/c(=N\Cc3cccnc3)sn2-c2ccccc2)cc1 | > 60 | 1200 | 4.8 | 
Br.COc1ccc(-n2s/c(=N/Cc3cccnc3)nc2-c2ccccc2)cc1 | > 60 | 4100 | 6.3 | 
CCCCC/N=c1\nc(-c2ccc(OC)cc2)n(-c2ccccc2)s1.Cl |  | 1100 | 8.5 | 
Br.c1ccc(-c2n/c(=N\CCN3CCOCC3)sn2-c2ccccc2)cc1 | > 60 | 900 | 7.2 | inhibition [4]: Active; inhibition [5]: Active
H-YRRAAVPPSPSLSRHSSPHQAEDEEE-OH |  |  |  | inhibition [6]: Active
